Here are results for 59 compounds from ChEMBL document CHEMBL2040715, “Discovery of a Potent HIV Integrase Inhibitor that Leads to a Prodrug with Significant anti-HIV Activity” (ACS Med Chem Lett, 2011).

For orientation: CC50 means the concentration giving 50% cytotoxicity. Read a low CC50 as greater toxicity to the cells. Usually IC50 stands for the point on the concentration scale where inhibition reaches its midpoint. A low value points to higher potency. Usually EC50 stands for the concentration giving half of the maximal effect. Low values mean higher potency in that assay, high ones lower potency in that assay.

The structures appear in SMILES notation. Where only a bound is given, the exact number is not on record here.

System in one data set: not listed separately
Description: Cytotoxicity against human MAGI cells by MTS assay. The data set is classed as cell-based.
Conditions: not given
The compound `CC(C)OC(=O)/C(O)=C/C(=O)c1cc(Cc2ccc(F)cc2F)cn(Cc2ccccc2F)c1=O` displayed a CC50 of 135000 nM and a CC90 of over 200000 nM.

The target in a further data set is Human immunodeficiency virus type 1 integrase (Human immunodeficiency virus 1, UniProt Q7ZJM1). Description: Inhibition of HIV1 integrase-mediated strand transfer.
Sequence of Human immunodeficiency virus type 1 integrase (Q7ZJM1 whole entry): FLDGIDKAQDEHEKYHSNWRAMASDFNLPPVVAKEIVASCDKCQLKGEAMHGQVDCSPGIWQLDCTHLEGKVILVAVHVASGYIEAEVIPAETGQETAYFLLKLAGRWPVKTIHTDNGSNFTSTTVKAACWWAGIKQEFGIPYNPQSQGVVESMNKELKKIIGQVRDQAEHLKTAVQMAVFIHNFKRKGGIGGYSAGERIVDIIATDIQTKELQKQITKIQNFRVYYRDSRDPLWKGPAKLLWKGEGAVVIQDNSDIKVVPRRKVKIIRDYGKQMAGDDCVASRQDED
Conditions: not given
`CC(C)OC(=O)/C(O)=C/C(=O)c1cc(Cc2ccc(F)cc2F)cn(Cc2ccccc2F)c1=O` showed an IC50 of over 475 nM.
`O=C(O)/C(O)=C/C(=O)c1cc(Cc2ccccc2)cn(Cc2ccccc2)c1=O` came in with an IC50 of 70 nM.

The next data set concerns Human immunodeficiency virus 1. Description: Antiviral activity against HIV1 infected in MAGI cells by beta-galactosidase reporter gene assay. It counts as functional, organism-based. To be noted: Human immunodeficiency virus 1, MAGI. Put shortly: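 HIV-1 infection of MAGI cells, with raltegravir as the MOI-sensitive positive control validating each run. EC50 and EC90 were determined.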
For orientation: Reporter assays use an easily measured gene product as a stand-in for the process of interest.
For the compound `Cc1ccc(Cn2cc(Cc3ccccc3F)cc(C(=O)/C=C(\O)C(=O)O)c2=O)cc1`, a half-maximal response (EC50) required 700 nM.
Take `O=C(O)/C(O)=C/C(=O)c1cc(Cc2ccccc2)cn(Cc2cccc(Cl)c2F)c1=O`: the response was half-maximal at 700 nM (EC50).
Take `O=C(O)/C(O)=C/C(=O)c1cc(Cc2ccccc2)cn(Cc2ccccc2F)c1=O`: it took 900 nM to reach a half-maximal effect (EC50).
The same measure, in the same setting: in the case of `O=C(O)/C(O)=C/C(=O)c1cc(Cc2ccccc2F)cn(Cc2ccccc2F)c1=O` it was 700 nM; in that of `O=C(O)/C(O)=C/C(=O)c1cc(Cc2cccc(Cl)c2)cn(Cc2ccccc2F)c1=O`, 1900 nM; in that of `Cc1cc(F)ccc1Cc1cc(C(=O)/C=C(\O)C(=O)O)c(=O)n(Cc2ccc(F)cc2)c1`, 1000 nM.
Consider `O=C(O)/C(O)=C/C(=O)c1cc(Cc2ccc(F)c(Cl)c2)cn(Cc2ccc(F)cc2F)c1=O`, for which the midpoint of the response, the EC50, lay at 1400 nM.
For `O=C(O)/C(O)=C/C(=O)c1cc(Cc2ccccc2)cn(Cc2c(F)cccc2F)c1=O`, a half-maximal effect (EC50) was put at 1500 nM.
Compound `O=C(O)/C(O)=C/C(=O)c1cc(Cc2ccccc2)cn(Cc2ccc(F)c(Cl)c2F)c1=O` came in with an EC50 of 600 nM.
On the same count and under the same terms, in the case of `CC(C)OC(=O)/C(O)=C/C(=O)c1cc(Cc2ccc(F)cc2F)cn(Cc2ccccc2F)c1=O` it was 9 nM; in that of `O=C(O)/C(O)=C/C(=O)c1cc(Cc2ccc(F)cc2F)cn(Cc2ccc(F)cc2)c1=O`, 600 nM; in that of `O=C(O)/C(O)=C/C(=O)c1cc(Cc2ccc(F)cc2)cn(Cc2ccc(F)cc2)c1=O`, 800 nM.
Still for that read-out and setting: next, `COc1ccc(Cc2cc(C(=O)/C=C(\O)C(=O)O)c(=O)n(Cc3ccc(OC)cc3)c2)cc1`: over 5000 nM; `O=C(O)/C(O)=C/C(=O)c1cc(Cc2ccc(F)c(Cl)c2)cn(Cc2ccccc2F)c1=O`: 2200 nM; `O=C(O)/C(O)=C/C(=O)c1cc(Cc2ccc(F)cc2)cn(Cc2cccc(F)c2F)c1=O`: 700 nM.
Regarding `O=C(O)/C(O)=C/C(=O)c1cc(Cc2cccc(Cl)c2)cn(Cc2ccc(F)cc2)c1=O`, a half-maximal effect (EC50) was put at 1400 nM.
As to `CC(C)OC(=O)/C(O)=C/C(=O)c1cc(Cc2ccc(F)cc2F)cn(Cc2ccc(F)cc2F)c1=O`, the EC50 was determined as 46 nM.
Regarding `O=C(O)/C(O)=C/C(=O)c1cc(Cc2cccc(Cl)c2)cn(Cc2ccc(Cl)cc2)c1=O`, the EC50 came to 2500 nM.
In turn, `Cc1cccc(Cn2cc(Cc3ccccc3F)cc(C(=O)/C=C(\O)C(=O)O)c2=O)c1` yielded an EC50 of 900 nM.
Turning to `O=C(O)/C(O)=C/C(=O)c1cc(Cc2ccccc2)cn(Cc2ccccc2)c1=O`, the EC50 was determined as 2100 nM.
Still for that read-out and setting: in the case of `COc1ccc(Cn2cc(Cc3ccccc3)cc(C(=O)/C=C(\O)C(=O)O)c2=O)cc1` it was 1800 nM; in that of `O=C(O)/C(O)=C/C(=O)c1cc(Cc2ccccc2)cn(Cc2cccc(F)c2)c1=O`, 2000 nM.
The same measure, in the same setting: in the case of `O=C(O)/C(O)=C/C(=O)c1cc(Cc2ccccc2)cn(Cc2cccc(F)c2F)c1=O` it was 900 nM; in that of `O=C(O)/C(O)=C/C(=O)c1cc(Cc2ccc(F)cc2)cn(Cc2cccc(F)c2)c1=O`, 1000 nM.
`O=C(O)/C(O)=C/C(=O)c1cc(Cc2ccc(F)c(Cl)c2)cn(Cc2ccc(F)cc2)c1=O` registered a half-maximal effective concentration (EC50) of over 5000 nM.
Regarding `O=C(O)/C(O)=C/C(=O)c1cc(Cc2cccc(Cl)c2F)cn(Cc2cccc(Cl)c2)c1=O`, a half-maximal effect (EC50) was put at 1500 nM.
As to `O=C(O)/C(O)=C/C(=O)c1cc(Cc2ccccc2)cn(Cc2cc(Cl)ccc2F)c1=O`, the midpoint of the response, the EC50, lay at 900 nM.
For the compound `O=C(O)/C(O)=C/C(=O)c1cc(Cc2ccc(F)c(Cl)c2)cn(Cc2ccc(F)c(Cl)c2)c1=O`, the EC50 amounted to 2400 nM.
The compound `Cc1ccc(Cn2cc(Cc3ccc(F)cc3)cc(C(=O)/C=C(\O)C(=O)O)c2=O)cc1` showed an EC50 of 1600 nM.
Same read-out and setting: next, `O=C(O)/C(O)=C/C(=O)c1cc(Cc2ccccc2)cn(Cc2ccc(F)cc2F)c1=O`: 600 nM.
The same measure, in the same setting: next, `O=C(O)/C(O)=C/C(=O)c1cc(Cc2ccccc2)cn(Cc2ccc(F)cc2)c1=O`: 1000 nM; `Cc1cc(F)ccc1Cc1cc(C(=O)/C=C(\O)C(=O)O)c(=O)n(Cc2ccccc2)c1`: 1300 nM; `Cc1cccc(Cn2cc(Cc3ccc(F)cc3F)cc(C(=O)/C=C(\O)C(=O)O)c2=O)c1`: 700 nM.
For the compound `Cc1ccc(Cn2cc(Cc3cccc(Cl)c3)cc(C(=O)/C=C(\O)C(=O)O)c2=O)cc1`, the EC50 was found to be 2500 nM.
Regarding `Cc1cc(F)ccc1Cc1cc(C(=O)/C=C(\O)C(=O)O)c(=O)n(Cc2ccccc2F)c1`, the EC50 is 1300 nM.
`O=C(O)/C(O)=C/C(=O)c1cc(Cc2cccc(Cl)c2)cn(Cc2ccc(F)c(Cl)c2)c1=O` came in with an EC50 of 1200 nM.
Same read-out and setting: next, `O=C(O)/C(O)=C/C(=O)c1cc(Cc2cccc(Cl)c2)cn(Cc2cccc(Cl)c2)c1=O`: 1100 nM; `Cc1ccc(Cn2cc(Cc3ccc(F)c(Cl)c3)cc(C(=O)/C=C(\O)C(=O)O)c2=O)cc1`: over 5000 nM.
`Cc1cccc(Cn2cc(Cc3ccc(F)c(Cl)c3)cc(C(=O)/C=C(\O)C(=O)O)c2=O)c1` gave an EC50 of 2200 nM.
Still for that read-out and setting: next, `O=C(O)/C(O)=C/C(=O)c1cc(Cc2ccccc2Cl)cn(Cc2ccc(F)cc2F)c1=O`: 800 nM.
In the case of `O=C(O)/C(O)=C/C(=O)c1cc(Cc2ccccc2)cn(Cc2ccc(F)c(Cl)c2)c1=O`, the midpoint of the response, the EC50, lay at 800 nM.
With `O=C(O)/C(O)=C/C(=O)c1cc(Cc2ccccc2F)cn(Cc2ccc(F)cc2F)c1=O`, a half-maximal effect (EC50) was put at 600 nM.
Turning to `O=C(O)/C(O)=C/C(=O)c1cc(Cc2ccccc2F)cn(Cc2ccc(F)cc2)c1=O`, it took 800 nM to reach a half-maximal effect (EC50).
Same read-out and setting: in the case of `Cc1cccc(Cc2cc(C(=O)/C=C(\O)C(=O)O)c(=O)n(Cc3cccc(Cl)c3F)c2)c1` it was 1400 nM.
On the same count and under the same terms, next, `O=C(O)/C(O)=C/C(=O)c1cc(Cc2ccc(F)cc2F)cn(Cc2ccccc2)c1=O`: 800 nM.
The same measure, in the same setting: next, `O=C(O)/C(O)=C/C(=O)c1cc(Cc2cccc(Cl)c2F)cn(Cc2cccc(Cl)c2F)c1=O`: 2400 nM; `O=C(O)/C(O)=C/C(=O)c1cc(Cc2ccc(F)cc2)cn(Cc2c(F)cccc2F)c1=O`: 1400 nM.
The compound `O=C(O)/C(O)=C/C(=O)c1cc(Cc2ccccc2F)cn(Cc2cccc(F)c2F)c1=O` displayed an EC50 of 800 nM.
Still for that read-out and setting: in the case of `O=C(O)/C(O)=C/C(=O)c1cc(Cc2ccc(F)c(Cl)c2)cn(Cc2c(F)cccc2F)c1=O` it was 5100 nM; in that of `O=C(O)/C(O)=C/C(=O)c1cc(Cc2ccccc2F)cn(Cc2cccc(F)c2)c1=O`, 1900 nM; in that of `O=C(O)/C(O)=C/C(=O)c1cc(Cc2ccc(F)cc2)cn(Cc2ccccc2F)c1=O`, 700 nM.
Compound `O=C(O)/C(O)=C/C(=O)c1cc(Cc2ccc(F)cc2)cn(Cc2cccc(Cl)c2)c1=O` had an EC50 of 1200 nM.
`O=C(O)/C(O)=C/C(=O)c1cc(Cc2cccc(C(=O)O)c2)cn(Cc2ccccc2)c1=O` gave an EC50 of over 5000 nM.
As for `O=C(O)/C(O)=C/C(=O)c1cc(Cc2ccc(F)cc2F)cn(Cc2ccc(F)cc2F)c1=O`, the midpoint of the response, the EC50, lay at 300 nM.
Turning to `O=C(O)/C(O)=C/C(=O)c1cc(Cc2ccccc2F)cn(Cc2cccc(Cl)c2)c1=O`, the EC50 is 700 nM.
The compound `N#Cc1ccc(Cn2cc(Cc3ccccc3F)cc(C(=O)/C=C(\O)C(=O)O)c2=O)cc1` showed an EC50 of 1100 nM.
Consider `O=C(O)/C(O)=C/C(=O)c1cc(Cc2cccc(Cl)c2)cn(Cc2cccc(Cl)c2F)c1=O`, for which the EC50 came to 1400 nM.

System in a further data set: not listed separately
Description: Therapeutic index, ratio of CC50 for human MAGI cells to EC50 for HIV1.
Conditions: not given
The data set is classed as cell-based.
Consider `CC(C)OC(=O)/C(O)=C/C(=O)c1cc(Cc2ccc(F)cc2F)cn(Cc2ccccc2F)c1=O`, for which the “Ratio CC50/EC50” value turned out to be 15000.

System in a further data set: not listed separately
Description: Cytotoxicity against PBMC. It counts as cell-based. The following applies: human.
Consider `O=C(/C=C(\O)c1nc[nH]n1)c1ccc(Cc2ccc(F)cc2)o1` [S-1360], for which the cytotoxic concentration (CC50) turned out to be 110000 nM.

The subject of a further data set is Human immunodeficiency virus 1. Description: Antiviral activity against HIV1 infected in human MT4 cells. To be noted: Human immunodeficiency virus 1, MT4.
Take `O=C(O)C(=O)CC(=O)c1cccn1Cc1ccc(F)cc1`: the response was half-maximal at 1000 nM (EC50).
